Test results as given in ChEMBL document CHEMBL4138275, “Taccalonolide Microtubule Stabilizers Generated Using Semisynthesis Define the Effects of Mono Acyloxy Moieties at C-7 or C-15 and Disubstitutions at C-7 and C-25” (J Nat Prod, 2018).
Activity calls are given as the source filed them. The calls are words filed in the database; no cut-off is given here.

Experiments:
HeLa [1] = assay: Antiproliferative activity against human HeLa cells after 48 hrs by sulforhodamine B assay; format: functional, cell-based
Summary of the method: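 HeLa cells (STR-validated) grown in BME with 10% FBS and gentamycin, seeded 2500/well, left to adhere overnight, then exposed to compounds for 48 h. Cell density read by sulforhodamine B staining. IC50 is the concentration giving 50% inhibition of cell density versus vehicle, fitted by nonlinear regression. Mean of 3 or 4 experiments, each in triplicate, ±SD.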

HeLa [2] = assay: Induction of microtubule stabilization in human HeLa cells assessed as formation of multiple aberrant mitotic spindle at 5 times IC50 after 18 hrs by indirect immunofluorescence assay; format: cell-based
Summary of the method: (§1)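 HeLa cells treated for 18 h at 5-fold each compound's own antiproliferative IC50, with EtOH as vehicle control. Mitotic and interphase microtubules stained by indirect immunofluorescence with a β-tubulin antibody and viewed by fluorescence microscopy.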

HeLa [3] = assay: Induction of microtubule stabilization in human HeLa cells assessed as bundling of interphase microtubule at 5 times IC50 after 18 hrs by indirect immunofluorescence assay; format: cell-based; summary of the method: as §1
Sus scrofa [4] = organism: Sus scrofa; assay: Induction of porcine brain tubulin polymerization at 5 uM by turbidimetric method
Summary of the method: (§2)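 Compound or vehicle (1% EtOH) added; samples prepared on ice, then warmed to 37 °C to start polymerization. Rate and extent followed turbidimetrically at 340 nm.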

[5] = Toxicity in ip dosed athymic nude mouse harboring tumor; format: organism-based; details: in vivo
Summary of the method: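 Dose tolerance was assessed in tumor-bearing mice carrying drug-sensitive or drug-resistant xenografts, with compound given by ip injection. A cumulative maximal tolerated dose was determined.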

NCI/ADR-RES [6] = assay: Antitumor activity against human NCI/ADR-RES cells xenografted in athymic nude mouse administered via ip; format: functional, cell-based
NCI/ADR-RES [7] = assay: Antitumor activity against human NCI/ADR-RES cells xenografted in athymic nude mouse assessed as reduction in tumor growth at 40 ug administered intratumorally on day day 0, 3, 6, 10 and 14 measured on day 0 post dose; format: functional, cell-based
Summary of the method: (§3)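 NCI/ADR-RES tumor fragments implanted s.c. in flanks of female athymic nude mice. At about 250 mm3 (100−465 mm3), mice were grouped (n = 7−9). Tumors were injected directly with 200 μL on days 0, 3, 6, 10 and 14: 20 μg in 10% EtOH/PBS, paclitaxel 40 μg in 1% Cremophor/EtOH in PBS, or vehicle. Volume = length × width × height by calipers.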

NCI/ADR-RES [8] = assay: Antitumor activity against human NCI/ADR-RES cells xenografted in athymic nude mouse assessed as reduction in tumor growth at 40 ug administered intratumorally on day 0, 3, 6, 10 and 14 measured on day 12 to 14 post dose; format: functional, cell-based; summary of the method: as §3
NCI/ADR-RES [9] = assay: Antitumor activity against human NCI/ADR-RES cells xenografted in athymic nude mouse assessed as reduction in tumor growth at 40 ug administered intratumorally on day 0, 3, 6, 10 and 14 measured up to 14 days during compound dosing; format: functional, cell-based; summary of the method: as §3
Sus scrofa [10] = organism: Sus scrofa; assay: Induction of porcine brain tubulin polymerization at 5 to 20 uM by turbidimetric method; summary of the method: as §2
NCI/ADR-RES [11] = assay: Antitumor activity against human NCI/ADR-RES cells xenografted in athymic nude mouse assessed as reduction in tumor growth at 20 ug administered intratumorally on day day 0, 3, 6, 10 and 14 measured on day 0 post dose; format: functional, cell-based
Summary of the method: (§4)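 NCI/ADR-RES tumor fragments implanted s.c. in the flanks of female athymic nude mice. Randomized at a mean tumor volume of 250 mm3 (range 100−465). Dosing was 20 μg in 200 μL of 10% EtOH/PBS by intratumoral injection on days 0, 3, 6, 10 and 14; vehicle and paclitaxel groups ran alongside. Caliper volume = L×W×H. Mice were euthanized at 1500 mm3. Two-way ANOVA with Tukey post hoc.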

NCI/ADR-RES [12] = assay: Antitumor activity against human NCI/ADR-RES cells xenografted in athymic nude mouse assessed as reduction in tumor growth at 20 ug administered intratumorally on day 0, 3, 6, 10 and 14 measured on day 12; format: functional, cell-based; summary of the method: as §4
Mus musculus [13] = assay: Toxicity in athymic nude mouse xenografted with human NCI/ADR-RES cells assessed as adverse effect at 20 ug administered intratumorally on day 0, 3, 6, 10 and 14 measured on day 12; format: organism-based; details: in vivo, other; summary of the method: as §4
NCI/ADR-RES [14] = assay: Antitumor activity against human NCI/ADR-RES cells xenografted in athymic nude mouse assessed as reduction in tumor growth at 20 ug administered intratumorally on day 0, 3, 6, 10 and 14 measured on day 12 to 14 post dose; format: functional, cell-based; summary of the method: as §4
NCI/ADR-RES [15] = assay: Antitumor activity against human NCI/ADR-RES cells xenografted in athymic nude mouse assessed as time required to show half of the tumors to reach tumor volume <1500 mm3 at 20 ug administered intratumorally on day 0, 3, 6, 10 and 14 measured after 5 days; format: functional; summary of the method: as §4
NCI/ADR-RES [16] = assay: Antitumor activity against human NCI/ADR-RES cells xenografted in athymic nude mouse assessed as reduction in tumor growth at 20 ug administered intratumorally on day 0, 3, 6, 10 and 14 measured on day 10 post dose; format: functional, cell-based; summary of the method: as §3
Mus musculus [17] = assay: Toxicity in athymic nude mouse xenografted with human NCI/ADR-RES cells assessed as weight loss at 20 ug administered intratumorally on day 0, 3, 6, 10 and 14 measured on day 10; format: organism-based; details: in vivo, other; summary of the method: as §4
NCI/ADR-RES [18] = assay: Antitumor activity against human NCI/ADR-RES cells xenografted in athymic nude mouse assessed as delay in tumor growth at 20 ug administered intratumorally on day 0, 3, 6, 10 and 14 measured up to 54 days starting from 5 days post last dose; format: functional, cell-based; summary of the method: as §3
NCI/ADR-RES [19] = assay: Antitumor activity against human NCI/ADR-RES cells xenografted in athymic nude mouse assessed as tumor volume at 20 ug administered intratumorally on day 0, 3, 6, 10 and 14 measured up to 45 days starting from 5 days post last dose; format: functional; summary of the method: as §3

Structure (SMILES) | IC50 (HeLa [1]) | Activity (HeLa [2]) | Activity (HeLa [3]) | Activity (Sus scrofa [4]) | MTD [5] | Activity (NCI/ADR-RES [6]) | other results
CC(=O)O[C@H]1[C@H]2[C@H]([C@@H]3[C@@H](OC(=O)C(C)C)[C@@H]4[C@H]([C@H](C)[C@H]5O[C@]56OC(=O)[C@@](C)(O)[C@]46C)[C@@]3(C)[C@H]1OC(C)=O)[C@@H](O)C(=O)[C@H]1C[C@@H]3O[C@@H]3[C@H](OC(C)=O)[C@]21C | 10.6 nM | Active | Active | Active | < 10 mg/kg |  | 
CC(=O)O[C@H]1[C@H]2[C@H]([C@@H]3[C@@H](O)[C@@H]4[C@H]([C@H](C)[C@H]5O[C@]56OC(=O)[C@@](C)(O)[C@]46C)[C@@]3(C)[C@H]1OC(C)=O)[C@@H](OC(=O)C(C)C)C(=O)[C@H]1C[C@@H]3O[C@@H]3[C@H](OC(C)=O)[C@]21C | 19 nM | Active | Active |  |  |  | 
CC(=O)O[C@@H]1[C@H]2[C@H]3[C@H]([C@H](OC(C)=O)[C@H](OC(C)=O)[C@]2(C)[C@H]2[C@H](C)[C@H]4O[C@]45OC(=O)[C@@](C)(O)[C@]5(C)[C@H]12)[C@]1(C)[C@H](C[C@@H]2O[C@@H]2[C@@H]1OC(C)=O)C(=O)[C@@H]3O | 23 nM |  |  |  |  | Active | 
CC(=O)O[C@H]1[C@H]2[C@H]([C@@H]3[C@@H](O)[C@@H]4[C@H]([C@H](C)[C@H]5O[C@]56OC(=O)[C@@](C)(OC(=O)C5CC5)[C@]46C)[C@@]3(C)[C@H]1OC(C)=O)[C@@H](OC(=O)C1CC1)C(=O)[C@H]1C[C@@H]3O[C@@H]3[C@H](OC(C)=O)[C@]21C | 130 nM | Active | Active |  |  |  | 
CC(=O)O[C@H]1C(=O)[C@@]2(C)[C@H]([C@H](OC(=O)c3ccccc3)[C@]3(O)C[C@H](OC(=O)[C@H](O)[C@@H](NC(=O)c4ccccc4)c4ccccc4)C(C)=C1C3(C)C)[C@]1(OC(C)=O)CO[C@@H]1C[C@@H]2O |  |  |  |  |  |  | Activity (NCI/ADR-RES [7]): inactive; Activity (NCI/ADR-RES [8]): Active; Activity (NCI/ADR-RES [9]): inactive
CC(=O)O[C@H]1[C@H]2[C@H]([C@@H]3[C@@H](O)[C@@H]4[C@H]([C@H](C)[C@H]5O[C@]56OC(=O)[C@@](C)(O)[C@]46C)[C@@]3(C)[C@H]1OC(C)=O)[C@@H](O)C(=O)[C@H]1C[C@@H]3O[C@@H]3[C@H](OC(C)=O)[C@]21C | 4.2 nM |  |  |  |  | inactive | Activity (Sus scrofa [10]): Active
CC(=O)O[C@H]1[C@H]2[C@H]([C@@H]3[C@@H](OC(=O)C(C)(C)C)[C@@H]4[C@H]([C@H](C)[C@H]5O[C@]56OC(=O)[C@@](C)(O)[C@]46C)[C@@]3(C)[C@H]1OC(C)=O)[C@@H](O)C(=O)[C@H]1C[C@@H]3O[C@@H]3[C@H](OC(C)=O)[C@]21C | 4.2 nM | Active | Active |  | < 10 mg/kg |  | 
CC(=O)O[C@H]1[C@H]2[C@H]([C@@H]3[C@@H](O)[C@@H]4[C@H]([C@H](C)[C@H]5O[C@]56OC(=O)[C@@](C)(OC(=O)CC(C)C)[C@]46C)[C@@]3(C)[C@H]1OC(C)=O)[C@@H](OC(=O)CC(C)C)C(=O)[C@H]1C[C@@H]3O[C@@H]3[C@H](OC(C)=O)[C@]21C | 250 nM | Active | Active |  |  |  | 
CC(=O)O[C@H]1[C@H]2[C@H]([C@@H]3[C@@H](OC(=O)C4CC4)[C@@H]4[C@H]([C@H](C)[C@H]5O[C@]56OC(=O)[C@@](C)(O)[C@]46C)[C@@]3(C)[C@H]1OC(C)=O)[C@@H](O)C(=O)[C@H]1C[C@@H]3O[C@@H]3[C@H](OC(C)=O)[C@]21C | 27.5 nM | Active | Active | Active | < 10 mg/kg |  | 
CC(=O)O[C@H]1[C@H]2[C@H]([C@@H]3[C@@H](O)[C@@H]4[C@H]([C@H](C)[C@H]5O[C@]56OC(=O)[C@@](C)(O)[C@]46C)[C@@]3(C)[C@H]1OC(C)=O)[C@@H](OC(=O)C(C)(C)C)C(=O)[C@H]1C[C@@H]3O[C@@H]3[C@H](OC(C)=O)[C@]21C | 9 nM | Active | Active | Active |  |  | 
CC(=O)O[C@H]1[C@H]2[C@H]([C@@H]3[C@@H](O)[C@@H]4[C@H]([C@H](C)[C@H]5O[C@]56OC(=O)[C@@](C)(O)[C@]46C)[C@@]3(C)[C@H]1OC(C)=O)[C@@H](OC(=O)CC(C)C)C(=O)[C@H]1C[C@@H]3O[C@@H]3[C@H](OC(C)=O)[C@]21C | 2.4 nM | Active | Active | Active | < 10 mg/kg | inactive | Activity (NCI/ADR-RES [11]): Active; Activity (NCI/ADR-RES [12]): Active; Activity (Mus musculus [13]): Non-Toxic; Activity (NCI/ADR-RES [14]): Active; Time (NCI/ADR-RES [15]): 38 days
CC(=O)O[C@H]1[C@H]2[C@H]([C@@H]3[C@@H](OC=O)[C@@H]4[C@H]([C@H](C)[C@H]5O[C@]56OC(=O)[C@@](C)(O)[C@]46C)[C@@]3(C)[C@H]1OC(C)=O)[C@@H](O)C(=O)[C@H]1C[C@@H]3O[C@@H]3[C@H](OC(C)=O)[C@]21C | 8.4 nM | Active |  |  |  |  | 
CC(=O)O[C@H]1[C@H]2[C@H]([C@@H]3[C@@H](OC(=O)CC(C)C)[C@@H]4[C@H]([C@H](C)[C@H]5O[C@]56OC(=O)[C@@](C)(O)[C@]46C)[C@@]3(C)[C@H]1OC(C)=O)[C@@H](O)C(=O)[C@H]1C[C@@H]3O[C@@H]3[C@H](OC(C)=O)[C@]21C | 2.7 nM | Active | Active | Active | < 10 mg/kg | inactive | Activity (NCI/ADR-RES [11]): Active; Activity (NCI/ADR-RES [16]): Active; Activity (Mus musculus [17]): Non-Toxic; Activity (NCI/ADR-RES [14]): Active; Activity (NCI/ADR-RES [18]): Active; Activity (NCI/ADR-RES [19]): <1500 mm3
